Measured values: ChEMBL document CHEMBL3872211, “4, 5-Dihydrooxazole-pyrazoline hybrids: Synthesis and their evaluation as potential antimalarial agents” (Eur J Med Chem, 2016)
Converted amounts (≈) assume the structure as drawn.

Key:
[1] = system: Plasmodium falciparum; experiment: Antimalarial activity against chloroquine-sensitive Plasmodium falciparum 3D7 infected in human red blood cells assessed as inhibition of schizont stage parasite growth measured after 24 hrs by giemsa staining based assay; type: functional, cell-based; conditions: 3D7, 24 h
Method in brief: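 Parasitized RBCs (2-3% parasitemia, 8% hematocrit) in RPMI 1640 with human AB+ serum were exposed to serial dilutions of test samples from 1 mg/ml stock. Incubation was 24 h at 37 °C under 90% N2/5% CO2/5% O2. Giemsa-stained smears were scored for schizonts (≥3 merozoites). IC50 was taken from dose-response curves by non-linear regression.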

[2] = Selectivity index, ratio of IC50 for cytotoxicity against African green monkey vero cells to IC50 for antimalarial activity against chloroquine-resistant Plasmodium falciparum RKL9 infected in human red blood cells; type: toxicity, cell-based; conditions: read-out: Ratio IC50
Method in brief: (§1)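 SI = CC50/IC50. CC50 from Vero cells exposed 72 h to compound dilutions, MTT read-out (modified Mosmann method). Antimalarial IC50 from 24 h, 37 °C P. falciparum (3D7 or RKL9) RBC culture, Giemsa schizont counts, non-linear regression.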

[3] = system: Plasmodium falciparum; experiment: Antimalarial activity against chloroquine-resistant Plasmodium falciparum RKL9 infected in human red blood cells assessed as inhibition of schizont stage parasite growth measured after 24 hrs by giemsa staining based assay; type: functional, cell-based; conditions: RKL9, 24 h
Method in brief: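 P. falciparum RKL9 parasitized RBCs at 2-3% parasitemia, 8% hematocrit in RPMI 1640 with human AB+ serum. Exposed to serial dilutions of test samples, 24 h at 37 °C under 90% N2/5% CO2/5% O2. Giemsa-stained smears; schizonts (≥3 merozoites) counted; IC50 by non-linear regression of dose-response curves.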

[4] = Resistance index, ratio of IC50 for chloroquine-resistant Plasmodium falciparum RKL9 infected in human RBC to IC50 for chloroquine-sensitive Plasmodium falciparum 3D7 infected in human red blood cells; type: functional
Method in brief: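 Ratio of IC50 vs RKL9 to IC50 vs 3D7. Both from 24 h, 37 °C culture in RBCs (2-3% parasitemia, 8% hematocrit, RPMI 1640 plus human AB+ serum, 90% N2/5% CO2/5% O2), Giemsa smear schizont counts, non-linear regression.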

[5] = Selectivity index, ratio of IC50 for cytotoxicity against African green monkey vero cells to IC50 for antimalarial activity against chloroquine-sensitive Plasmodium falciparum 3D7 infected in human red blood cells; type: toxicity, cell-based; conditions: read-out: Ratio IC50; method in brief: as §1
[6] = system: Plasmodium berghei; experiment: Antimalarial activity against Plasmodium berghei NK65 infected in Swiss albino mouse assessed as mean survival days at 5 mg/kg, po administered 4 hrs post infection for 4 days measured up to 30 days (reference value: 7.2 days); type: functional
[7] = system: Plasmodium berghei; experiment: Antimalarial activity against Plasmodium berghei NK65 infected in Swiss albino mouse assessed as reduction in parasitemia at 5 mg/kg, po administered 4 hrs post infection for 4 days measured on day 4 post infection by giemsa staining based microscopic method; type: functional; set-up: scale not given: the % may be the effect or the level left
Method in brief: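 Peters 4-day suppressive test: female Swiss albino mice (20-25 g), groups of five, infected ip with about 10-15% P. berghei NK65-parasitized erythrocytes from a donor mouse. Oral dosing began 4 h later and was given on days 0-3. Vehicle-only group served as negative control. On day 4, tail-vein smears were methanol-fixed, Giemsa-stained and read at 1000×. % suppression was calculated against the negative control.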

## c1ccc2c(C3CC(c4ccc(OCC5=NCCO5)cc4)=NN3)c[nH]c2c1 (stereo not drawn)
[1]
  IC50: 0.657 µg/mL (≈ 1.82 µM)

## NS(=O)(=O)c1ccc(N2N=C(c3ccc(OCC4=NCCO4)cc3)CC2c2cccc([N+](=O)[O-])c2)cc1 (stereo not drawn)
[1]
  IC50: 1.02 µg/mL (≈ 1.96 µM)

## CC(=O)N1N=C(c2ccc(OCC3=NCCO3)cc2)CC1c1ccc(Cl)cc1 (stereo not drawn)
[1]
  IC50: 0.513 µg/mL (≈ 1.29 µM)
[2]
  selectivity ratio: 9.6
[3]
  IC50: 1.57 µg/mL (≈ 3.95 µM)
[4]
  Ratio IC50: 3.06
[5]
  selectivity ratio: 29.5

## O=C(/C=C/c1cccc([N+](=O)[O-])c1)c1ccc(OCC2=NCCO2)cc1
[1]
  IC50: 1.57 µg/mL (≈ 4.46 µM)

## NS(=O)(=O)c1ccc(N2N=C(c3ccc(OCC4=NCCO4)cc3)CC2c2ccc(F)cc2)cc1 (stereo not drawn)
[1]
  IC50: 0.419 µg/mL (≈ 0.847 µM)
[2]
  selectivity ratio: 4.6
[3]
  IC50: 1.77 µg/mL (≈ 3.59 µM)
[4]
  Ratio IC50: 4.23
[5]
  selectivity ratio: 19.8

## O=C(/C=C/c1ccc([N+](=O)[O-])cc1)c1ccc(OCC2=NCCO2)cc1
[1]
  IC50: 0.723 µg/mL (≈ 2.05 µM)

## NS(=O)(=O)c1ccc(N2N=C(c3ccc(OCC4=NCCO4)cc3)CC2c2ccc(Cl)cc2)cc1 (stereo not drawn)
[1]
  IC50: 0.471 µg/mL (≈ 0.922 µM)
[2]
  selectivity ratio: 5.7
[3]
  IC50: 1.82 µg/mL (≈ 3.57 µM)
[4]
  Ratio IC50: 3.87
[5]
  selectivity ratio: 22.2

## Cc1ccc(/C=C/C(=O)c2ccc(OCC3=NCCO3)cc2)cc1
[1]
  IC50: 2.68 µg/mL (≈ 8.34 µM)

## NS(=O)(=O)c1ccc(N2N=C(c3ccc(OCC4=NCCO4)cc3)CC2c2ccc3c(c2)OCCO3)cc1 (stereo not drawn)
[1]
  IC50: 2.15 µg/mL (≈ 4.03 µM)

## Fc1ccc(C2CC(c3ccc(OCC4=NCCO4)cc3)=NN2c2ccccc2)cc1 (stereo not drawn)
[1]
  IC50: 0.645 µg/mL (≈ 1.55 µM)

## O=C(/C=C/c1c[nH]c2ccccc12)c1ccc(OCC2=NCCO2)cc1
[1]
  IC50: 0.936 µg/mL (≈ 2.7 µM)

## Cc1ccc(C2CC(c3ccc(OCC4=NCCO4)cc3)=NN2c2ccccc2)cc1 (stereo not drawn)
[1]
  IC50: 1.01 µg/mL (≈ 2.45 µM)

## c1ccc(N2N=C(c3ccc(OCC4=NCCO4)cc3)CC2c2c[nH]c3ccccc23)cc1 (stereo not drawn)
[1]
  IC50: 0.459 µg/mL (≈ 1.05 µM)
[2]
  selectivity ratio: 2.3
[3]
  IC50: 4.23 µg/mL (≈ 9.7 µM)
[4]
  Ratio IC50: 9.22
[5]
  selectivity ratio: 21.3

## NS(=O)(=O)c1ccc(N2N=C(c3ccc(OCC4=NCCO4)cc3)CC2c2ccc([N+](=O)[O-])cc2)cc1 (stereo not drawn)
[1]
  IC50: 0.627 µg/mL (≈ 1.2 µM)

## O=C(/C=C/c1cccc(Cl)c1)c1ccc(OCC2=NCCO2)cc1
[1]
  IC50: 0.577 µg/mL (≈ 1.69 µM)

## CCN(CC)CCCC(C)Nc1ccnc2cc(Cl)ccc12 (stereo not drawn) [CHLOROQUINE]
[6]
  MSD: 30 days
[7]
  Activity: 97.1%
